# Experiments:
# Klebsiella pneumoniae [1] = test: Inhibition of beta lactamase KPC-3 in Klebsiella pneumoniae 81 assessed as potentiation of meropenem-induced antibacterial activity by measuring meropenem MIC at 16 mg/L incubated for 18 hrs by broth dilution method (reference value: […] mg/L)
# Klebsiella pneumoniae [2] = test: Inhibition of beta lactamase KPC-2 in Klebsiella pneumoniae 75 assessed as potentiation of meropenem-induced antibacterial activity by measuring meropenem MIC at 16 mg/L incubated for 18 hrs by broth dilution method (reference value: […] mg/L)
# Enterococcus faecium = test: Bactericidal activity against Enterococcus faecium ATCC 6057 measured after 18 hrs by CLSI broth dilution method; format: functional; settings: ATCC 6057, 18 h
# Procedure, shortened: (§1)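 Strains stored at -80 °C and subcultured twice on tryptic soy agar before testing. Compounds dissolved in DMSO. […] MBC then determined per CLSI recommendations.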
# [3] = Cytotoxicity against human MRC5 cells assessed as cell viability at 0.5 ug/ml incubated for 72 hrs by MTT assay; format: cell-based; settings: read-out: Activity
# Procedure, shortened: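 MRC-5 pd30 human fibroblasts grown in MEM with 10% FBS, 2 mM L-glutamine, penicillin/streptomycin and 1% non-essential amino acids at 37 °C, 5% CO2. Exponentially growing cells trypsinized and seeded at 8×10^3 cells/well, then dosed 18 h later with 2-fold dilutions (0.5% DMSO final) for 72 h. MTT (1 mg/ml final) added for 1 h at 37 °C, formazan dissolved in DMSO, OD read at 570 nm. Four replicates, expressed as % viable versus control.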
# [4] = tested on: Stenotrophomonas maltophilia; test: Bactericidal activity against Stenotrophomonas maltophilia ATCC 13637 measured after 18 hrs by CLSI broth dilution method; format: functional; settings: ATCC 13637, 18 h; procedure, shortened: as §1
# [5] = tested on: Bordetella bronchiseptica; test: Bactericidal activity against Bordetella bronchiseptica ATCC 4617 measured after 18 hrs by CLSI broth dilution method; format: functional; settings: ATCC 4617, 18 h; procedure, shortened: as §1
# Burkholderia cepacia = test: Bactericidal activity against Burkholderia cepacia ATCC 25416 measured after 18 hrs by CLSI broth dilution method; format: functional; settings: ATCC 25416, 18 h; procedure, shortened: as §1
Structure (SMILES),MIC (Klebsiella pneumoniae [1]),MIC (Klebsiella pneumoniae [2]),MBC (Enterococcus faecium),"viability at 72 h, 0.5 ug/ml [3]",MBC [4],MBC [5],MBC (Burkholderia cepacia)
C[Si]1(C)OB(O)c2c(F)c(F)c(F)c(F)c21,16 µg/mL,32 µg/mL,,,,,
C[Si]1(C)OB(O)c2ccc(C(F)(F)F)cc21,,,50 µg/mL,,,,
C[Si]1(C)OB(O)c2ccc(B(O)O)cc21,4 µg/mL,16 µg/mL,400 µg/mL,112%,,,
C[Si]1(C)OB(O)c2ccc(F)c(F)c21,8 µg/mL,32 µg/mL,,108%,400 µg/mL,,
C[Si]1(C)OB(O)c2c(F)c3c(c(F)c21)B(O)OC3,16 µg/mL,32 µg/mL,,,400 µg/mL,400 µg/mL,100 µg/mL
C[Si]1(C)OB(O)c2ccc(Cl)cc21,,,,,200 µg/mL,,
C[Si]1(C)OB(O)c2ccc(Cl)c(Cl)c21,,,,,400 µg/mL,,
C[Si]1(C)OB(O)c2cc3c(c(F)c21)COB3O,8 µg/mL,32 µg/mL,,112%,,,

# Source: ChEMBL document CHEMBL4346672, “Antimicrobial and KPC/AmpC inhibitory activity of functionalized benzosiloxaboroles” (Eur J Med Chem, 2019)
